KDM4C inh – inhibitors of GASC-1 (KDM4C) histone demethylase, primary screen, biochemical, single concentration HTS. 0.15% of 96,000 active. GST-KDM4C 2-372, H3K9me3 peptide, LANCE TR-FRET. AID 720574, 2013. Lysine-specific demethylase 4C (Homo sapiens), Q9H3R0. inhibition, % at 12.5 µM;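 active means mean replicate inhibition above about 25%, with at least 55% of replicates also reaching it, limit read from the data, passing the limit was not always enough; inconclusive means only one of those two conditions met; inactive means neither condition met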
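Compound: one test concentration per compound; Material: GST-GASC-1 enzyme fragment 2-372; Amount: GASC-1 enzyme at 10 nM final in reaction; Also added: H3K9me3 peptide substrate, Fe(II), 2-oxoglutarate; Technique: LANCE TR-FRET; Times: 30 min demethylation and 1 h detection at room temperature.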
Pf Dd2 inh – P. falciparum Dd2 growth inhibitors, primary screen, SYBR Green fluorescence, single dose replicates | 72 h; hits give low values | activity change, % at 10 µM | 2.3% of 94,000 active; in the data active means activity change below about -80%; inconclusive means no clear call, values can overlap the other calls
IDH1 mut inh – inhibitors of IDH1 R132H reductase, primary screen, biochemical, plate reader, single point. Isocitrate dehydrogenase [NADP] cytoplasmic (Homo sapiens), O75874. diaphorase/resazurin fluorescence, 60 min. inhibition, % at 10 µM. 0.18% of 70,000 active; in the data active means inhibition above about 34%; inconclusive means no clear call, values can overlap the other calls; inactive means below about 11%;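 further: 0% = DMSO and 100% = no enzyme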
Target sequence (O75874 whole entry R132H): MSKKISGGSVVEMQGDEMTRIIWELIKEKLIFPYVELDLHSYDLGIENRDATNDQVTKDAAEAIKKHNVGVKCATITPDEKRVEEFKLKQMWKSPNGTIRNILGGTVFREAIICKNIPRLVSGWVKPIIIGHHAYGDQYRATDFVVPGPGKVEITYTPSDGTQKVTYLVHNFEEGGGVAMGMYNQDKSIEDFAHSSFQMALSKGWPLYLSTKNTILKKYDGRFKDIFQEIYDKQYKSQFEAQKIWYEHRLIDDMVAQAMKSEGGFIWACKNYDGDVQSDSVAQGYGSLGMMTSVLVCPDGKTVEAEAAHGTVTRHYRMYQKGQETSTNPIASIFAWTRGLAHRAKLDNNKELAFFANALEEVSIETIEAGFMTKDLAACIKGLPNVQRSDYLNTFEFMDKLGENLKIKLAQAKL
T cruzi growth-1 – T. cruzi intracellular proliferation inhibitors, primary screen, cell-based, beta-gal Tulahuen parasites, NIH3T3 host, luminescence | T. cruzi beta-gal in NIH3T3, GalScreen luminescence, 90 h | inhibition, % at 8.34 µM | 5.9% of 77,000 active | AID 624255, 2012;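 active means mean inhibition above about 93%, with at least 55% of replicates each passing it, limit read from the data, passing the limit was not always enough; inconclusive means only one of those two conditions holds; inactive means neither condition holds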
T cruzi growth-2 – T. cruzi intracellular proliferation inhibitors, confirmation, cell-based, NIH3T3 host, beta-gal parasite, luminescence, cherry-pick | 72% of 5,600 active | T. cruzi beta-gal in NIH3T3, GalScreen luminescence, 90 h | AID 651739, 2012 | inhibition, % at 8.35 µM | shares compounds with T cruzi growth-1;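 active means mean replicate inhibition above about 95% and at least 55% of replicates individually reaching it, limit read from the data; inconclusive means only one of the two criteria is met; inactive means neither criterion is met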
T cruzi growth-3 – inhibitors of intracellular T. cruzi replication, confirmation, NIH3T3 host cells, beta-gal parasites, cherry-pick, set 2; shares compounds with T cruzi growth-1; T. cruzi beta-gal in NIH3T3, GalScreen luminescence, 90 h; inhibition, % at 2.09 µM; 21% of 5,600 active; AID 651740, 2012;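 active means mean inhibition above about 95%, with at least 55% of replicates also reaching it, limit read from the data; inconclusive means meets just one of the two conditions; inactive means meets neither condition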;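 further: plate controls were neutral control median for no effect and positive control median for full effect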
NIH3T3 tox – cytotoxicity in mouse NIH/3T3 fibroblasts, confirmation, cytotoxicity control for T. cruzi proliferation inhibitor project, cell-based, cherry-pick, single point. shares compounds with T cruzi growth-1. NIH/3T3 viability, CellTiter-Glo ATP luminescence, 90 h. cytotoxicity (signal decrease), % at 8.35 µM. 14% of 5,600 active;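 active means mean signal decrease across replicates above about 35% based on untreated-well scatter, with enough replicates individually passing, limit read from the data; inconclusive means no rule stated though some were filed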;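 further: 0% = median of neutral control wells and 100% = median of positive control wells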
3T3 cytotox 2 – NIH/3T3 fibroblast cytotoxicity, confirmation, cytotoxicity control, cell-based, cherry-pick, single point, set 2; inhibition, % at 24.9 µM; NIH/3T3 viability, CellTiter-Glo ATP luminescence, 90 h; shares compounds with T cruzi growth-1; AID 651744, 2012; 56% of 5,600 active;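 active means mean loss of cell viability signal at or above a set limit, and enough replicates individually reaching it; inconclusive means meets only the mean limit or only the replicate share; inactive means meets neither condition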;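 further: 0% = median of neutral control wells and 100% = median of positive control wells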
The depositor's hits bear a star; ? = inconclusive; . = no result given; + = active, no number. Compounds with a hit are over-represented: about 5.8% of the library has one in this group of screens.

SMILES	KDM4C inh	Pf Dd2 inh	IDH1 mut inh	T cruzi growth-1	T cruzi growth-2	T cruzi growth-3	NIH3T3 tox	3T3 cytotox 2
COCC(=O)N1CC[C@@H]2[C@H]1c1cc(-c3cccc(OC)c3)ccc1N(C)[C@H]2CO	2.9	-5.6	.	95.9*	103.4*	106.0*	-23.7	-38.4
O=C(O)c1ccc2c(c1)C1C3CCC(C3)C1C(c1ccccc1)N2 (configuration not stated)	.	.	4.1	.	.	.	.	.
CS(=O)(=O)N(CC(=O)Nc1cccc([N+](=O)[O-])c1)Cc1ccc(Cl)cc1	.	.	-0.1	.	.	.	.	.
C[C@@H]1CCCCO[C@@H](CN(C)C(=O)Nc2ccc(F)cc2)[C@H](C)CN([C@@H](C)CO)C(=O)c2cc(NC(=O)c3ccccc3)ccc2O1	-0.6	-40.0	.	56.6	.	.	.	.
C[C@@H]1CN([C@H](C)CO)C(=O)c2cc(NC(=O)Nc3ccc(F)cc3)ccc2O[C@@H](C)CCCCO[C@@H]1CN(C)Cc1ccc(C(F)(F)F)cc1	0.9	-82.2*	-2.8	100.1*	84.3	114.4*	2.8	7.8
C[C@@H]1CN([C@H](C)CO)S(=O)(=O)c2ccc(/C=C/c3ccccc3)cc2O[C@@H]1CN(C)C(=O)Nc1cccc(F)c1	-2.0	-66.0	-3.0	124.1*	101.4*	108.3*	22.2	29.6
COc1ccc(N(C(C)C(=O)Nc2ccc(Cl)cc2C)S(C)(=O)=O)cc1 (configuration not stated)	.	.	0.6	.	.	.	.	.
CCc1cnc(N2[C@H](C#N)[C@@H](c3ccccc3)[C@H]2CO)s1	-1.1	20.5	.	6.5	.	.	.	.
CN1CCN(c2ccccc2NC(=O)COc2ccc([N+](=O)[O-])cc2)CC1	.	.	0.3	.	.	.	.	.
C[C@@H]1CN([C@@H](C)CO)C(=O)c2cc(NC(=O)c3ccccc3)ccc2O[C@@H](C)CCCCO[C@H]1CN(C)C(=O)CCCN(C)C	-2.0	1.7	-0.6	47.0	.	.	.	.
N#C[C@H]1[C@H](c2ccc(C#CCC3CCCC3)cc2)[C@@H](CO)N1C(=O)c1ccccn1	-2.3	-38.8	.	97.2*	95.0*	111.4*	20.8	104.2*
Cc1ccc(S(=O)(=O)N(C)C[C@H]2OCCCC[C@@H](C)Oc3ccc(NS(=O)(=O)c4ccccc4)cc3C(=O)N([C@H](C)CO)C[C@H]2C)cc1	-1.1	-82.5*	.	?	101.0*	73.1	4.4	-4.5
C[C@@H]1CN([C@H](C)CO)C(=O)c2cccc(NC(=O)Nc3ccc4c(c3)OCO4)c2O[C@H]1CN(C)Cc1ccc(C(=O)Nc2ccccc2N)cc1	0.1	-86.4*	.	112.1*	102.3*	91.7	-1.1	71.4*
C[C@H](CO)N1C[C@H](C)[C@@H](CN(C)Cc2ccncc2)Oc2ccc(NC(=O)c3ccncc3)cc2CC1=O	-1.1	17.3	1.0	9.6	.	.	.	.
Cc1ccc(-c2ccc3c(c2)O[C@H](CN(C)C(=O)C2CCC2)[C@H](C)CN([C@H](C)CO)S3(=O)=O)cc1	-1.4	-26.4	1.2	86.6	.	.	.	.
Cc1ccc2c(C)c(C(=O)Nc3sc4c(c3C(=O)NCc3cccnc3)CCCC4)oc2c1	.	.	-0.1	.	.	.	.	.
CN1[C@@H]2c3ccc(-c4cncnc4)c(=O)n3C[C@@H]2[C@@H](CO)[C@@H]1C(=O)NC1Cc2ccccc2C1	9.0	.	.	+	60.5	-1.1	10.6	-3.3
C[C@H](CO)N1C[C@H](C)[C@@H](CN(C)Cc2ccccc2)Oc2cc(C#Cc3ccccn3)ccc2S1(=O)=O	-18.5	-12.3	-0.1	105.8	.	.	.	.
O=C(C[C@H]1CC[C@H]2[C@@H](COC[C@H](O)CN2Cc2cccc(Cl)c2)O1)N1CCCCC1	1.7	4.1	.	121.9*	78.0	30.5	0.4	10.4
O=C(c1ccncc1)N1CC[C@H]2[C@H](CO)Nc3ccc(-c4ccc(F)cc4)cc3[C@H]21	-1.5	26.4	.	98.7*	94.2	34.3	-12.1	3.0
C/C=C/c1ccc2c(c1)O[C@@H](CN(C)C(=O)Nc1cccc(F)c1)[C@H](C)CN([C@@H](C)CO)S2(=O)=O	2.2	0.8	0.4	96.6*	83.6	34.8	19.4	62.9*
COc1ccc(S(=O)(=O)N(C)C[C@H]2OCCCC[C@H](C)Oc3ccc(NS(=O)(=O)c4ccc(C)cc4)cc3C(=O)N([C@H](C)CO)C[C@@H]2C)cc1	-0.6	-47.2	-1.2	?	109.6*	65.8	1.4	-31.1
C[C@H](CO)N1C[C@H](C)[C@H](CN(C)C(=O)Nc2cccc3ccccc23)Oc2ncc(-c3cc4ccccc4o3)cc2C1=O	1.1	-49.1	0.2	?	102.2*	89.1	45.3*	101.9*
OC[C@@H]1[C@H](c2ccc(-c3ccccc3F)cc2)[C@@H]2CN(Cc3ccncc3)CCCCN12	4.5	12.1	.	?	106.8*	26.4	15.4	89.5*
CC(C)CC#Cc1ccc2c(c1)O[C@H](CN(C)C(=O)Nc1ccccc1F)[C@H](C)CN([C@H](C)CO)S2(=O)=O	-1.9	-41.0	-5.0	84.6	.	.	.	.
N#C[C@@H]1[C@H](c2ccc(C#CCC3CCCC3)cc2)[C@@H](CO)N1C(=O)c1ccccn1	-4.1	-35.6	.	100.5*	98.8*	108.8*	4.9	107.4*
N#C[C@@H]1[C@@H](c2ccc(-c3cncnc3)cc2)[C@H](CO)N1C(=O)C1CCC1	-2.3	6.1	.	102.7*	77.0	40.9	2.8	1.9
C/C=C/c1ccc2c(c1)O[C@H](CN(C)C(=O)Nc1cc(F)ccc1F)[C@@H](C)CN([C@@H](C)CO)S2(=O)=O	-0.2	-45.5	-2.6	100.3*	101.1*	32.8	0.5	25.0
COc1ccc(C(=O)Nc2ccccc2C(=O)OCc2cccc([N+](=O)[O-])c2)cc1	.	.	-0.1	.	.	.	.	.
COCC(=O)N1CC[C@@H]2[C@H]1c1cc(-c3ccccc3)ccc1N(C)[C@H]2CO	0.5	-6.0	.	105.4*	102.4*	85.0	-9.1	1.7

Compound activity deposited in PubChem BioAssay by Broad Institute.
